These results are taken from article PMC2988655 (Journal of immunology (Baltimore, Md. : 1950), 2010).

Like-named read-outs stand apart in the source and are kept apart here. Where a SMILES comes first, the peptide text is derived from it. [ ]: non-standard residue; d: D form. The star is where a group is joined. Sta = CC(C)C[C@H](N)[C@@H](O)CC(=O)O; Isovaleryl = CC(C)CC(=O)*; CH2Cl = ClC*

For data set [1], the system named is HLA-I presentation of M. tuberculosis epitopes by H37Rv-eGFP-infected DCs. Put plainly: cells. The format is cell-based, human. To be noted: for inhibition at 10 µg/mL: Homo sapiens, T-cell.
The test system of data set [2] is DCs. Put plainly: Toxicity of inhibitor to DCs. Type of data set: cell-based. To be noted: human DCs. An outline of the steps: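 Human DCs were derived from leukapheresis PBMCs. Adherent PBMCs were cultured 5 d with GM-CSF (10 ng/ml) and IL-4 (10 ng/ml) in RPMI 1640 with 10% pooled human serum, 4 mM L-glutamine and gentamicin (50 μg/ml).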
The target of data set [3] is Purified 20S immunoproteasomes (Homo sapiens, UniProt P28062+P28065+P40306). Put plainly: In vitro proteasome digestion of CFP10_2–21. Type of data set: biochemical. To be noted: epoxomicin 1 μM, 20 h, 37°C.
In data set [4] the test system is CD8^+ T cells present in PBMCs. To be noted: PBMCs of the donor from whom the clone was derived; cited from earlier work.
In data set [5] the target is T1, TAP (Homo sapiens, UniProt Q03518+Q03519).
T1 sequence (Q03518 1-748): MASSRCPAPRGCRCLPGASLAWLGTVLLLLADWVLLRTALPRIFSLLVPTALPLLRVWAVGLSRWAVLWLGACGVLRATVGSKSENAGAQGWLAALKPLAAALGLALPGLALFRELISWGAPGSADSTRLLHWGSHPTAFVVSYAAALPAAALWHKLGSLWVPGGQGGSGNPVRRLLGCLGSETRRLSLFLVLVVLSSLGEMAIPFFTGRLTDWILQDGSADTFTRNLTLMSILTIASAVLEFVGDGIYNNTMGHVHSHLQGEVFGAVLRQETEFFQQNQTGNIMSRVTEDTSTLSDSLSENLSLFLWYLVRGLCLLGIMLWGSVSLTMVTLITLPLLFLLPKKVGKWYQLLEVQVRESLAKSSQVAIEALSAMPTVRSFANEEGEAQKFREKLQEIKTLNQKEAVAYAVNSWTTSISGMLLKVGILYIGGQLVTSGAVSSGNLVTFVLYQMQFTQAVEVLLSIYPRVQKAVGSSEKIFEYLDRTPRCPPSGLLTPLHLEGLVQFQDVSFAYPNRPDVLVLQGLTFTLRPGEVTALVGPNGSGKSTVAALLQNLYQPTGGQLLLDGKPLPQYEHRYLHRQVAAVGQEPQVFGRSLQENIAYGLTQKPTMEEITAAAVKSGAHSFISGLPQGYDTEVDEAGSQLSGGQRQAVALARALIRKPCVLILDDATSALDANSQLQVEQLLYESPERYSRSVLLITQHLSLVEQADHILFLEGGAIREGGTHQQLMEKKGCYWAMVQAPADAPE
T1 sequence (Q03519 1-686): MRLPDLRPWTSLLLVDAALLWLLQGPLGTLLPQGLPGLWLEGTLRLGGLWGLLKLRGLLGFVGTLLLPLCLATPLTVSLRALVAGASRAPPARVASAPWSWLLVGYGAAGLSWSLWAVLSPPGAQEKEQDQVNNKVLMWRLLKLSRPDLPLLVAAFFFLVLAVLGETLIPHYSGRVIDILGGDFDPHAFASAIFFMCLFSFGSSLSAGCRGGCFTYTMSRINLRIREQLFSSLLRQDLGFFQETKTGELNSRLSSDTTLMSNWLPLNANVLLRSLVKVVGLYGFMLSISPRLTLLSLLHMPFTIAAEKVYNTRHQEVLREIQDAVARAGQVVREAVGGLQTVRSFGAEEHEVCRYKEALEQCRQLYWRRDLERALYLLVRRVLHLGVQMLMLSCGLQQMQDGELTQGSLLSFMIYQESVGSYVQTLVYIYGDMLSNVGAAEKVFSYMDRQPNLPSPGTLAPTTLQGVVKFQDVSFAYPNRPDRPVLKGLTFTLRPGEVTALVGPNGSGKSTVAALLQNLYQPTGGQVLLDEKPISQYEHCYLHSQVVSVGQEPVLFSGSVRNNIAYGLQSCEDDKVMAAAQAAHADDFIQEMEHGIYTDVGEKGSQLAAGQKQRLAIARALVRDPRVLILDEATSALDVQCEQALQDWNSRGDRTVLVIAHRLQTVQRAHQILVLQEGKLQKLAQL
Put plainly: ICP47-mediated TAP inhibition, intracellular IFN-γ staining of T cell clones. Type of data set: cell-based. To be noted: adenovirus-ICP47-transduced DCs pulsed with 0.25–1 μg/ml cognate peptides.

The mark [6] stands for this setting: […], AAF-CMK at highest possible nontoxic dose, data not shown.
Where [7] appears, read: cycloheximide 10 μg/ml, […], Fig. 5.

Regarding `C[C@H](N)C(=O)N[C@@H](C)C(=O)N[C@@H](Cc1ccccc1)C(=O)CCl` [AAF-CMK] (H-Ala-Ala-Phe-CH2Cl), the “Effect on presentation of the EsxJ24–34 or CFP10_75–83 epitope” value in data set [1] (setting [6]) is recorded as “no effect”.
Regarding `CO/C1=C\C(C)=C\[C@@H](C)[C@@H](O)[C@@H](C)C/C(C)=C/C=C/[C@H](OC)[C@@H]([C@@H](C)[C@@H](O)[C@H](C)[C@@]2(O)C[C@@H](O)[C@H](C)[C@@H](C(C)C)O2)OC1=O` [Bafilomycin, bafilomycin], the “Effect on presentation of all of the epitopes examined” value in data set [1] ([…], BFA 0.1 μg/ml, bafilomycin 0.2 μM, Fig. 1) is “did not significantly inhibit”.
For `C[C@@H]1C[C@@H]([C@H](O)CC2CC(=O)NC(=O)C2)C(=O)[C@@H](C)C1` [Cycloheximide, cycloheximide], the inhibition at 10 µg/mL in data set [1] (read-out: Inhibition of presentation of epitope CFP10_2–12) is > 70%. Moreover, the inhibition at 10 µg/mL in data set [1] (read-out: Inhibition of presentation of epitope EsxJ24–34) is > 70%. Also, in data set [1] (setting [7]), the “Effect on presentation of the HLA-E–presented epitope” value is recorded as “enhanced presentation” and the “Effect on presentation of the epitope CFP10_2–9” value is reported as “only slightly inhibited”.
In the case of `CC[C@H](C)[C@H](NC(=O)[C@H]([C@@H](C)CC)N(C)C(C)=O)C(=O)N[C@H](C(=O)N[C@@H](CC(C)C)C(=O)[C@@]1(C)CO1)[C@@H](C)O` [Epoxomicin, epoxomicin], the “Effect on presentation of CFP10_2–9 and Ag85B144–153 epitopes” value in data set [1] (epoxomicin 1–10 μM, […], Fig. 2) was “ablated”. For the same compound, the “Highest dose that was nontoxic to DCs” value in data set [2] turned out to be 10 µM. Further, the “Effect on amount of CFP10_2–11 generated from CFP10_2–21 by proteasomes” value in data set [3] (IFN-γ ELISPOT and LC-MS) was “drastically reduced”. In data set [3] (detectible by T cell assay but not LC-MS), the “Effect on generation of CFP10_2–12 from CFP10_2–21 by proteasomes” value is on record as “enhanced the generation”.
Take `CCN(CC)CCCC(C)Nc1ccnc2cc(Cl)ccc12` (stereo not shown) [chloroquine]: the “Effect on presentation of the EsxJ24–34 or CFP10_75–83 epitope” value in data set [1] is given as “neither of these epitopes was inhibited”.
On to `CC(=O)N[C@@H](CC(C)C)C(=O)N[C@@H](CC(C)C)C(=O)N[C@H](C=O)CCCNC(=N)N` [leupeptin], for which the “Effect on presentation of the EsxJ24–34 or CFP10_75–83 epitope” value in data set [1] (setting [6]) was “did not block”.
For the compound `CC(C)CC(=O)N[C@H](C(=O)N[C@H](C(=O)N[C@@H](CC(C)C)[C@@H](O)CC(=O)N[C@@H](C)C(=O)N[C@@H](CC(C)C)[C@@H](O)CC(=O)O)C(C)C)C(C)C` [pepstatin A] (Isovaleryl-VV[Sta]A[Sta]-OH), in data set [1] (setting [6]), the “Effect on presentation of the EsxJ24–34 or CFP10_75–83 epitope” value was “did not block”.
AEMKTDAA [CFP10_2–9]: the “Ex Vivo Frequency of CD8+ T cells present in PBMCs specific for the indicated epitope” value in data set [4] is on record as 1/102.
As to EMKTDAATL [CFP10_3–11], in data set [4], the “Ex Vivo Frequency of CD8+ T cells present in PBMCs specific for the indicated epitope” value is recorded as 1/646.
With “ICP47: HSV-1–encoded protein, prevents peptide binding to cytosolic face of TAP; expressed from an adenovirus vector”, the “Effect on presentation of cognate peptide to CD8+ T cell clones” value in data set [5] was “no effect”.
